# Screening results: PubChem, several laboratories
# ABHD5 PLIN5 PPI – inhibitors of human ABHD5-perilipin-5 interaction; inhibition, % at 4 µM; AID 602281; 0.78% of 360,000 active; Split G. princeps luciferase complementation, luminescence, 4 h; Q00G26+Q8WTS1;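 active means inhibition above the mean inhibition across every tested compound plus 3 SD, cut at about 22% in these data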;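 further: 0% = DMSO only wells and the 100% control is not disclosed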
# NadD block – blocks S. aureus nicotinate mononucleotide adenylyltransferase | inhibition, % at 20 µM | 0.78% of 360,000 active | purified NadD enzyme, colorimetric absorbance read-out; in the data active means inhibition above about 26%
# HCV core dimer – HCV core protein dimerization inhibition; TR-FRET GST/Flag-core106 dimerization, 1536-well; inhibition, % at 5 µM; 0.33% of 300,000 active;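 active means inhibition above the mean of all tested compounds plus 3 SD, set per screening campaign, cut at about 45% in these data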
#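 System – GST-tagged and Flag-tagged HCV core protein residues 1-106 · Repeats – one well for each compound · Technique – TR-FRET 671 and 617 nm emission · Doses – one concentration, 5 µM, in 0.5% DMSO · Times – 4 h, 22.5 °C incubation · Also added – Eu donor and XL665 acceptor anti-tag antibodies · Measure – percent inhibition of core106 dimerization signal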
# rCAG binder – r(CAG) repeat RNA binding | 1.3% of 370,000 active | inhibition, % at 3 µM | TO-PRO-1 dye displacement fluorescence;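 active means inhibition above the plate cutoff, the mean of all test compounds on that plate plus 3 SD, cut at about 35% in these data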;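 further: 0% = DMSO alone and 100% = 100 µM mitoxantrone as full dye displacement; higher means more dye released from RNA so lower well fluorescence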
# NadD inh conf – NadD (S. aureus) inhibition, single concentration confirmation; shares compounds with NadD block; purified S. aureus NadD, colorimetric enzyme assay; inhibition, % at 20 µM; 13% of 2,000 active; AID 624309; in the data active means inhibition mostly above about 42%, no sharp cut-off; inactive means mostly below about 42%
# * = called active by the depositor; x = not tested or not shown. A selection: hits, their analogues and other compounds. The true share with any hit is near 2.6%.
SMILES,ABHD5 PLIN5 PPI,NadD block,HCV core dimer,rCAG binder,NadD inh conf
Cc1nc(NCc2ccco2)c2c3c(sc2n1)CCC3,5,-1,19,0,x
NC(=O)[C@H]1CC2(CC(c3cccc(NC(=O)COc4ccc(Cl)cc4)c3)=NO2)CN1C(=O)Cc1ccc([N+](=O)[O-])cc1 (some centres not stated),2,33*,13,10,29
O=C(CC1c2ccccc2C=C(c2ccsc2)N1c1ccc(-c2cccnc2)cc1)C1CC1 (configuration not stated),-2,33*,x,9,12
Clc1cccc(Cc2c(-c3ccco3)nc3ccc(Br)cn23)c1,49*,41*,x,29,13
COCc1cc(N2CCN(C(=O)OC(C)(C)C)C[C@@H]2C)ccc1N1CC[C@H](O)C1,x,x,x,10,x
COc1ccc(/C=N/NC(=O)Cc2csc(Nc3cccc(C(F)(F)F)c3)n2)c(OC)c1,-1,33*,23,13,45
CC(=O)Oc1ccc(C(=O)[C@H]2[C@H]3C(=O)N(c4cccc5ccccc45)C(=O)[C@H]3[C@@H]3C=CC=NN32)cc1,3,45*,52*,26,24
COc1ccc(S(=O)(=O)n2nc(-c3cc(OC)c(OC)c(OC)c3)cc2N)cc1OC,-1,4,1,8,x
COc1ccc(-c2c3c([nH]c(=S)c2C#N)CCC3)cc1,-11,36*,x,16,17
O=C(N/N=C/c1cn(-c2cccs2)nc1-c1ccccc1)c1ccccc1O,3,34*,20,31,19
O=C(CSc1nnc(-c2ccccc2)n1Cc1ccco1)Nc1ccc(Oc2ccccc2)cc1,x,x,x,5,x
CN1C(=O)c2cc(NS(=O)(=O)c3cccc(F)c3)ccc2OC[C@@H]2O[C@H](CC(=O)O)CC[C@H]21,x,x,x,0,x
Cc1ccccc1NC(=O)c1ccc2c(c1)C(=O)N(CC(C)C)C2=O,-3,-3,-8,-1,x
COc1ccc(C2CC(c3ccccc3)=NN2C(=O)CN2N=NC3C(=O)N(c4cccc(F)c4)C(=O)C32)cc1 (configuration not stated),0,40*,40,27,8
COC(=O)[C@]12C[C@H](CC(=O)NCc3ccc(OC)c(OC)c3)C(=O)N(Cc3ccc(Cl)cc3Cl)C1=C[C@H](C1CCCC1)O[C@@H]2C,x,x,x,10,x
CCc1ccc([C@@H]2CC=C(C(=O)O)[C@H](c3ccc(Br)cc3)N2S(=O)(=O)c2ccc(C)cc2)cc1,-6,12,x,6,x
COC(=O)c1ccc2nc(-c3ccc(F)cc3)c(Cc3cccc(F)c3)n2c1,-7,0,x,5,x
CCOC(=O)N1CCN(C(=O)C[C@H]2C[C@@]3(C(=O)OC)C(=C[C@H](C(C)C)O[C@@H]3C3CC3)N(Cc3ccc4c(c3)OCO4)C2=O)CC1,x,x,x,2,x
CCOc1ccc(/C=C\c2nc(O)c([N+](=O)[O-])c(=O)[nH]2)cc1OCC,5,1,11,3,x
COC(=O)c1ccc(N2C(c3ccsc3)=Cc3cc4c(cc3C2CC(=O)c2ccco2)OCO4)cc1 (configuration not stated),-2,31*,x,11,16
Cc1cc(-c2csc(NC(=O)c3ccc(C#N)cc3)n2)c(C)n1Cc1ccccc1,-5,34*,52*,14,26
CN1OC[C@@H]2CN(Cc3ccc(Cl)cc3)[C@H](c3ccc(N4CCCCC4)cc3)C[C@@H]21,-2,-6,x,6,x
Cc1ccccc1-n1nc2c(c1NC(=O)/C=C\c1ccc3c(c1)OCO3)CSC2,-2,28,35,16,x
CCOC(=O)c1cc(-c2ccco2)nc2c1c(C)nn2-c1ccccc1,-1,33*,59*,19,8
CCOc1ccccc1/C=N/NC(=O)Cc1csc(Nc2cccc(C(F)(F)F)c2)n1,-9,38*,24,14,24
SMILES,ABHD5 PLIN5 PPI,NadD block,HCV core dimer,rCAG binder,NadD inh conf
CCCCCCc1cc2cc(/C(N)=N/NC(=O)c3ccncc3)c(=O)oc2cc1O,-1,61*,x,-1,8
COC(=O)c1ccc(Cn2nnc3c(=O)[nH]c(C4CCCN(S(=O)(=O)c5cccc(Cl)c5)C4)nc32)cc1 (configuration not stated),-2,33*,32,3,15
Cc1cccn2c(=O)c3cc(C(=O)NCc4ccco4)c(=N)n(CCc4ccccc4)c3nc12,16,16,37,21,x
O=c1cc(CSc2nc(NCc3ccc(Cl)cc3)c3ccccc3n2)nc2ccc(Cl)cn12,1,33*,x,0,15
C#CCN(C[C@H]1[C@H](OC(=O)NCC2CCCCC2)[C@H](OC(=O)NCC2CCCCC2)C[C@H]2C(=O)N(c3ccccc3)C(=O)[C@@H]12)S(=O)(=O)c1ccc(C)cc1,-4,37*,x,22,21
Cc1ccc(S(=O)(=O)Nc2ccc(Nc3nccn4c(-c5ccccc5Oc5ccccc5)cnc34)cc2)cc1,5,36*,x,21,64*
Cc1ccccc1N(C)C(=O)CN1CCN(c2nc(-c3ccccc3)cs2)CC1,x,x,x,2,x
Cc1ccc2nc(/C(C#N)=C\c3ccc(Oc4ccc(C(F)(F)F)cc4[N+](=O)[O-])cc3)[nH]c2c1,-1,33*,40,7,4
O=[N+]([O-])c1ccc2c([N+](=O)[O-])ccc3c2c1CC3,2,23,x,19,x
COc1ccccc1N1CCN(c2ccc3c(c2)S(=O)(=O)c2cccc(C(=O)NCc4cccc(F)c4)c2C3=O)CC1,-4,31*,x,8,18
Cc1cc(C(=O)N/N=C/c2cc(Br)ccc2OC(=O)c2ccccc2)n[nH]1,-9,9,6,12,x
CCOC(=O)[C@]12CCCC3=C1N(CCC3)C(=O)[C@@H](CC(=O)NCCCN1CCCC1=O)C2,x,x,x,-1,x
O=c1[nH]c(C2CCCN(S(=O)(=O)c3ccccc3Cl)C2)nc2c1nnn2Cc1ccc2c(c1)OCCO2 (configuration not stated),11,37*,14,9,35
N=c1n(CCN2CCCCC2)c2ccccc2n1CC(O)c1ccc(Cl)c(Cl)c1 (configuration not stated),16,-3,-1,14,x
Cc1cc(-n2c(SCC(=O)Nc3ccc(F)c(F)c3)nc3n[nH]c(C)c3c2=N)ccc1Cl,2,26,8,9,x
COc1ccccc1/C=C/C(=O)NNC(=O)c1cc(C)oc1C,4,-8,-4,2,x
CCCS(=O)(=O)c1c(S(=O)(=O)CCC)c2c(N)cccn2c1C(=O)c1ccc(OC)cc1,10,13,12,19,x
Cn1cccc1C(=O)N1CCN(S(=O)(=O)c2ccc([N+](=O)[O-])cc2)CC1,x,x,x,3,x
Cn1cncc1C#Cc1ccc(N2C(c3ccsc3)=Cc3ccc(F)cc3C2c2c[nH]c3ccccc23)cc1 (configuration not stated),8,39*,x,15,39
CCCc1cc(=O)[nH]c(SCC(=O)Nc2cc(S(=O)(=O)N3CCOCC3)ccc2Cl)n1,-4,3,x,16,x
CSc1nsc(/C=C/Nc2ccc(Cl)cc2)c1C#N,-11,15,8,26,x
CCOc1ccc(N=Nc2c(=O)[nH]n3c(=O)c4c([nH]c23)CCCC4)cc1,2,32*,-4,4,24
O=C(/C=C/c1ccco1)NC(=S)Nc1ccc(O)c(-c2nc3ccccc3s2)c1,7,47*,25,23,0
